The nature of experiment [1]: HUVEC growth inhibition – cell-based, human, primary screen (AID 575;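 active = viability at or below 30% in both replicate assays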;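 note: 100% = median of untreated cell wells with 0.1% DMSO on each plate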). As to conditions: HUVEC proliferation, CellTiter-Glo luminescence, 72 h; at 10 µM; stronger effect = lower value. Put shortly: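 Test system – primary HUVEC, no more than 12 passages · Dosing – one dose, 10 µM final, 0.1% DMSO · Times – 72 h treatment at 37 °C · Measured by – ATP-based CellTiter-Glo luminescent read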

The nature of experiment [2]: H69AR cell proliferation blockers – human, duplicate replicates, primary screen (AID 580).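 Note: 100% = mean luminescence of untreated wells and 0% = no signal.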 The settings on record: H69AR lung tumor cells viability, ATP luminescence, 72 h; at 10 µM; stronger effect = lower value.
Experiment [3] in a line: MRP1 drug-resistance reversers in H69AR cells – cell-based, doxorubicin co-treatment, pilot screen (AID 601;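 active = viability loss from added drug above about 55%, and viability with drug at most 40%, in both replicates, limit read from the data, passing the limit was not always enough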). As to conditions: CellTiter-Glo, 72 h, at 10 µM; for differential viability (reversal): stronger effect = higher value. (ATP-based viability assays read luminescence as a measure of living cells.)
Experiment [4] in a line: yeast transport mutant growth inhibition pilot in 384-well plates, post-Golgi transport modulator project (AID 636; in the data active = inhibition above about 31%). The settings on record: absorbance 615 nm, about 18 h, stronger effect = higher value.
Experiment [5] is described as follows: growth suppression of yeast trafficking mutant, preliminary HTS, modulators of trafficking downstream of Golgi apparatus project, 1536-format plate, OD 615 nm (AID 637; in the data active = inhibition above about 30%). The settings on record: yeast transport mutant growth, absorbance 615 nm, 18 h; stronger effect = higher value.
Setting [6] is: H69AR cells + 2 uM doxorubicin, measured here: viability with 2 uM doxorubicin, stronger effect = lower value.
[7] abbreviates: H69AR cells, compound alone cytotoxicity.

Activity calls are given as the source filed them.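 Rule for the calls, unless noted: active = viability at or under a set limit in both replicates, limit being median viability minus 3 SD (cut at about 48% in these data, passing the limit was not always enough); inconclusive = at or under the limit in just one replicate; inactive = at or above the limit in both replicates.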

Broadly, the viability is a read-out of living cells in per cent, often relative to untreated cells. As a reminder, the inhibition is the relative decrease from the control value, in per cent. Regarding `CCn1c(SCc2cccc(C(F)(F)F)c2)nnc1-c1ccco1`, the viability in experiment [1] was 93.9% (inactive); in experiment [2], 90.1% (inactive); in experiment [3] (setting [6]) it was 81.1%; in experiment [3] (setting [7]), 90.1%. Also, in experiment [3] (H69AR cells + 2 uM doxorubicin), the differential viability (reversal) was 9% (inactive). In addition, the inhibition is -5.2% (inactive) in experiment [4] and -0.16% (inactive) in experiment [5].
As to `CN1CCCC(OC(=O)c2ccc3c(c2)OCCO3)C1` (stereo not drawn), the viability in experiment [1] was 103% (inactive); in experiment [2], 106% (inactive); in experiment [3] (setting [6]), 86.7%; in experiment [3] (setting [7]), 106%. In experiment [3] (H69AR cells + 2 uM doxorubicin), the differential viability (reversal) is 19.1% (inactive). Further, the inhibition was -4.4% (inactive) in experiment [4] and -2.06% (inactive) in experiment [5].
Consider `CCOC(=O)c1cc2c(=O)n3cccc(C)c3nc2n(CCOC)c1=NC(=O)c1ccncc1`, for which the viability was 104% (inactive) in experiment [1], 82.6% (inactive) in experiment [2], 92.6% in experiment [3] (setting [6]) and 82.6% in experiment [3] (setting [7]). Besides, the differential viability (reversal) in experiment [3] (H69AR cells + 2 uM doxorubicin) was -10.1% (inactive). Moreover, the figures for the inhibition in experiment [4] and in experiment [5] were -4.13% (inactive) and 3.33% (inactive), respectively.
With `CCCS(=O)(=O)N1CCC(C(=O)NCCN2CCCC2)CC1`, the viability in experiment [1] is 96.5% (inactive); in experiment [2], 94.9% (inactive); in experiment [3] (setting [6]) it was 86.6%; in experiment [3] (setting [7]), 94.9%. In addition, in experiment [3] (H69AR cells + 2 uM doxorubicin), the differential viability (reversal) is 8.3% (inactive). Moreover, the results for the inhibition in experiment [4] and in experiment [5] were -3.2% (inactive) and 2.86% (inactive), respectively.
On to `COc1ccccc1CC(=O)NCc1ccc2c(c1)OCO2`, for which the viability in experiment [1] is 106% (inactive); in experiment [2], 93.5% (inactive); in experiment [3] (setting [6]), 84.3%; in experiment [3] (setting [7]), 93.5%. In experiment [3] (H69AR cells + 2 uM doxorubicin), the differential viability (reversal) is 9.18% (inactive). Besides, the inhibition in experiment [4] is -7.2% (inactive); in experiment [5] it was 6.19% (inactive).
For the compound `CCOC(=O)N1CCC(N(C(=O)Nc2ccc(Cl)c(Cl)c2)C(C)CC)CC1` (stereo not drawn), the viability in experiment [1] is 79.3% (inactive); in experiment [2], 97.7% (inactive); in experiment [3] (setting [6]), 93.4%; in experiment [3] (setting [7]) it was 97.7%. Also, in experiment [3] (H69AR cells + 2 uM doxorubicin), the differential viability (reversal) is 4.27% (inactive). Also, the inhibition was -2.63% (inactive) in experiment [4] and 0.79% (inactive) in experiment [5].
With `CC(C)OC(=O)CSc1nnc(-c2ccc(O)cc2)n1Cc1ccccc1`, the viability was 109% (inactive) in experiment [1], 80.8% (inactive) in experiment [2], 85% in experiment [3] (setting [6]) and 80.8% in experiment [3] (setting [7]). Also, in experiment [3] (H69AR cells + 2 uM doxorubicin), the differential viability (reversal) was -4.22% (inactive). For the same compound, the inhibition in experiment [4] is -7.2% (inactive); in experiment [5], -2.22% (inactive).
Turning to `CCOC(=O)c1ccc(NS(=O)(=O)c2ccc(SC)cc2)cc1`, the viability in experiment [1] was 99% (inactive); in experiment [2] it was 108% (inactive); in experiment [3] (setting [6]), 97.4%; in experiment [3] (setting [7]), 108%. The differential viability (reversal) in experiment [3] (H69AR cells + 2 uM doxorubicin) is 10.8% (inactive). The values for the inhibition in experiment [4] and in experiment [5] were -7.11% (inactive) and -3.81% (inactive), respectively.
With `c1ccc(CC2CCN(Cc3nc(-c4ccccc4)no3)CC2)cc1`, the viability in experiment [1] is 65.1% (inactive); in experiment [2] it was 87.9% (inactive); in experiment [3] (setting [6]), 92.2%; in experiment [3] (setting [7]), 87.9%. Moreover, the differential viability (reversal) in experiment [3] (H69AR cells + 2 uM doxorubicin) was -4.31% (inactive). For the same compound, the inhibition in experiment [4] is -5.13% (inactive); in experiment [5] it was 0.95% (inactive).
`Cc1ccc(NC(=O)c2ccccc2F)nc1`: the viability in experiment [1] was 68.1% (inactive); in experiment [2] it was 90.9% (inactive); in experiment [3] (setting [6]), 97.2%; in experiment [3] (setting [7]) it was 90.9%. Further, the differential viability (reversal) in experiment [3] (H69AR cells + 2 uM doxorubicin) was -6.37% (inactive). Moreover, the inhibition in experiment [4] was -4.93% (inactive); in experiment [5], 1.11% (inactive).
As to `CCc1c(C(=O)NCCc2ccc(OC)c(OC)c2)[nH]c(C)c1C(C)=O`, the viability was 98.6% (inactive) in experiment [1], 87% (inactive) in experiment [2], 82.1% in experiment [3] (setting [6]) and 87% in experiment [3] (setting [7]). In addition, the differential viability (reversal) in experiment [3] (H69AR cells + 2 uM doxorubicin) was 4.88% (inactive). The inhibition in experiment [4] is -5.2% (inactive); in experiment [5], 3.97% (inactive).
Turning to `CCCc1ccc(C(C)NC(=O)c2cnccn2)cc1` (stereo not drawn), the viability in experiment [1] is 87.3% (inactive); in experiment [2], 100% (inactive); in experiment [3] (setting [6]), 83.5%; in experiment [3] (setting [7]), 100%. For the same compound, the differential viability (reversal) in experiment [3] (H69AR cells + 2 uM doxorubicin) was 16.6% (inactive). For the same compound, the values for the inhibition in experiment [4] and in experiment [5] were -5.26% (inactive) and 2.06% (inactive), respectively.
As for `Cc1nn(Cc2ccccc2Cl)c(C)c1NC(=O)C1C2CCC(O2)C1C(=O)O` (stereo not drawn), the viability in experiment [1] is 93.8% (inactive); in experiment [2], 90.9% (inactive); in experiment [3] (setting [6]), 87.8%; in experiment [3] (setting [7]), 90.9%. The differential viability (reversal) in experiment [3] (H69AR cells + 2 uM doxorubicin) was 3.11% (inactive). Further, the figures for the inhibition in experiment [4] and in experiment [5] were -1.97% (inactive) and -7.14% (inactive), respectively.
`CC(=O)Nc1cccc(NC(=O)CSc2nnnn2C)c1`: the viability in experiment [1] was 115% (inactive); in experiment [2], 106% (inactive); in experiment [3] (setting [6]), 95.9%; in experiment [3] (setting [7]), 106%. In addition, in experiment [3] (H69AR cells + 2 uM doxorubicin), the differential viability (reversal) was 10.2% (inactive). The inhibition is -5.39% (inactive) in experiment [4] and 0.95% (inactive) in experiment [5].
In the case of `COc1cccc(/C(O)=C2/C(=O)C(=O)N(CCN3CCOCC3)C2c2cccnc2)c1` (stereo not drawn), the viability in experiment [1] was 98.9% (inactive); in experiment [2], 93.6% (inactive); in experiment [3] (setting [6]), 92.8%; in experiment [3] (setting [7]) it was 93.6%. In experiment [3] (H69AR cells + 2 uM doxorubicin), the differential viability (reversal) was 0.755% (inactive). Further, the inhibition in experiment [4] was 2.99% (inactive); in experiment [5], -3.02% (inactive).
Regarding `Cc1cc(NC(=O)CCC(=O)N(CC2CCCO2)C(C(=O)NC2CCCC2)c2ccccc2C)no1` (stereo not drawn), the viability is 86.4% (inactive) in experiment [1], 96.7% (inactive) in experiment [2], 83.2% in experiment [3] (setting [6]) and 96.7% in experiment [3] (setting [7]). For the same compound, in experiment [3] (H69AR cells + 2 uM doxorubicin), the differential viability (reversal) was 13.5% (inactive). The inhibition in experiment [4] is -2.11% (inactive); in experiment [5], 5.4% (inactive).
As for `CN=C(C)C1=C(O)C(C(=O)OC)C(C)(C)CC1=O` (stereo not drawn), the viability in experiment [1] was 108% (inactive); in experiment [2] it was 98.5% (inactive); in experiment [3] (setting [6]), 95.3%; in experiment [3] (setting [7]), 98.5%. Also, in experiment [3] (H69AR cells + 2 uM doxorubicin), the differential viability (reversal) was 3.21% (inactive). The figures for the inhibition in experiment [4] and in experiment [5] were -1.43% (inactive) and 2.7% (inactive), respectively.
Take `Cc1ccccc1OCCn1c(=O)oc2ccccc21`: the viability in experiment [1] was 82.3% (inactive); in experiment [2] it was 91.5% (inactive); in experiment [3] (setting [6]) it was 74.7%; in experiment [3] (setting [7]), 91.5%. The differential viability (reversal) in experiment [3] (H69AR cells + 2 uM doxorubicin) was 16.8% (inactive). Besides, the values for the inhibition in experiment [4] and in experiment [5] were -5.07% (inactive) and 2.38% (inactive), respectively.
As for `CCc1ncc(C(O)c2cccc(OC)c2OC)n1C` (stereo not drawn), the viability in experiment [1] is 101% (inactive); in experiment [2] it was 98.7% (inactive); in experiment [3] (setting [6]) it was 87.3%; in experiment [3] (setting [7]), 98.7%. The differential viability (reversal) in experiment [3] (H69AR cells + 2 uM doxorubicin) is 11.3% (inactive). For the same compound, the inhibition was -3.68% (inactive) in experiment [4] and 4.13% (inactive) in experiment [5].
